GalR3 antag: human GalR3 antagonism; O60755; HEK293 GalR3-CNG cAMP membrane potential fluorescence; galR3 body fused to GalR1 C-terminus; inhibition, % at 3 µM; 360,000 compounds, 0.44% hits; AID 651719;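 active = inhibition above the screen-wide average plus 3 SD, cut at about 13% in these data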;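 note: forskolin and galanin both at EC90 stimulate the cells; cAMP rise reported by CNG channel membrane potential dye signal; 0% = forskolin plus galanin with DMSO and 100% = forskolin alone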
Target sequence (O60755 1-299 limits assumed): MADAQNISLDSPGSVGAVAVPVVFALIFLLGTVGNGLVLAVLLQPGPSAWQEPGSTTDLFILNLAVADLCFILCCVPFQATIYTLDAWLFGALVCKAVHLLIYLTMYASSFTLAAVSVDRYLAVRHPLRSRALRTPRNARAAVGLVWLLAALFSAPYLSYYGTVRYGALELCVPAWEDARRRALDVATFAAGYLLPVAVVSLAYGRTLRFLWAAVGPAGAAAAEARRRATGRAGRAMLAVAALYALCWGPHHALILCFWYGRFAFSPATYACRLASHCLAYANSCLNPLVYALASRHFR
CHT block: inhibitors of human choline transporter CHT | Q9GZV3 | CHT-expressing cells, membrane potential dye, choline response; active compounds read low | B-score at 10 µM | 310,000 compounds, 0.86% hits | AID 488975;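 active = B-score over 3 SD under the library average, and starting fluorescence ratio not unusually high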;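 note: choline stimulus applied at its EC90 after an EC20 pre-addition; B-score computed on integrated fluorescence ratio after choline addition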
NR2E3 ag-1: human photoreceptor-specific nuclear receptor agonism | CHO-S Gal4-NCOR/VP16-NR2E3 two-hybrid, luciferase | Q9Y5X4 | inhibition of corepressor binding, % at 3.98 µM | 360,000 compounds, 0.35% hits;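 active = inhibition above the mean of all tested compounds plus 3 SD, cut at about 70% in these data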;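 note: 0% = DMSO with NR2E3 transfected cells and 100% = cells lacking NR2E3 construct; higher means lower luciferase signal from less NR2E3 corepressor binding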
Target sequence (Q9Y5X4 whole entry, looked up, the tested form may be a part): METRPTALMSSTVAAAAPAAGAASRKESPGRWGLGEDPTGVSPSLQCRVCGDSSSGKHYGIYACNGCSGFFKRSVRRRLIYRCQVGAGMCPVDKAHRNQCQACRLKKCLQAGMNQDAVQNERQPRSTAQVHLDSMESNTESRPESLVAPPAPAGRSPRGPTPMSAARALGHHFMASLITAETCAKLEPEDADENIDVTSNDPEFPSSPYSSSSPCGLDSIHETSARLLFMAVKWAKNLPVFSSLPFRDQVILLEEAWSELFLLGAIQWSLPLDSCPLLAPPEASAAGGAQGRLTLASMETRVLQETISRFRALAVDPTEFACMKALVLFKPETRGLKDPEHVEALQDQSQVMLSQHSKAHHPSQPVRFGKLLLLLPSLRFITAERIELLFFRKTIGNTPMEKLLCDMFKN
NR2E3 ag-2: activates human photoreceptor nuclear receptor NR2E3; GST-NR2E3/biotin-RetCOR TR-FRET, 1536-well; AID 2300; 320,000 compounds, 0.12% hits; Q9Y5X4; inhibition of corepressor binding, % at 4.78 µM;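 active = percent inhibition above the cutoff of mean plus 3 SD of all tested compounds, set per screening campaign, cut at about 20% in these data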;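 note: 0% = DMSO wells and 100% = biotin wells as full block of FRET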
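System: GST-tagged NR2E3 plus biotinylated RetCOR corepressor; Buffer or medium: pH 7.5 Tris-based buffer; Probe or stimulus: RetCOR corepressor, biotinylated, 7 nM; Doses: compound at 4.8 µM, single dose; Schedule: 5 h incubation at 4 °C; Technique: time-resolved FRET; Evaluation: percent inhibition of TR-FRET ratio; Replication: one well per compound, singlicate testing.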
CHT PAM: allosteric activators of human choline transporter CHT; Q9GZV3; CHT-expressing cells, membrane potential dye, choline EC20; active compounds read high; LV-AA mutant CHT in HEK293 cells; B-score at 10 µM; 310,000 compounds, 0.49% hits;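 active = initial fluorescence not abnormally high and integrated response B-score, plate-corrected, over 3 SD above library mean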
NR2F2 inh: inhibitors of human COUP-TFII (NR2F2). P24468. HEK293T NGFI-A luciferase reporter, luminescence. inhibition, % at 8.6 µM. 370,000 compounds, 0.7% hits;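 active = inhibition above a per-plate cutoff, mean inhibition of test wells between control levels plus 3 SD, cut at about 38% in these data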;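 note: cells cotransfected with COUP-TFII expression vector driving the NGFI-A reporter; 0% = median of COUP-TF2 test wells and 100% = reporter-only cells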
CHT activ conf: human CHT activation, confirmatory screen. 2,500 compounds, 91% hits. CHT-expressing cells, membrane potential dye fluorescence (FDSS); % of choline EC20–EC90 response window; HEK293 expressing CHT LV-AA mutant; choline added at its EC20. AID 504833. activation, % at 10 µM. shares compounds with CHT PAM;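 active = primary screen active, with duplicate mean activation above negative control mean plus 3 SD, cut at about 11% in these data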
HEK293 MP dye: counter-screen for CHT activators: effect in parental HEK293 cells; shares compounds with CHT PAM; membrane potential dye fluorescence (FDSS); measured after EC20 choline addition; ratio readout change at 10 µM, hits read low; 2,500 compounds, 62% hits; AID 623908;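 active = duplicate-averaged ratio beyond 3 SD from buffer wells, up or down, though filed actives are nearly all decreases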
* marks the source's active call; other numbers are inactive results; i = inactive; · = not tested or not shown. Hits are enriched below; roughly 2.3% of the tested compounds scored in any of these assays.

SMILES | GalR3 antag | CHT block | NR2E3 ag-1 | NR2E3 ag-2 | CHT PAM | NR2F2 inh | CHT activ conf | HEK293 MP dye
CC(=O)Nc1c(-c2ccc(F)cc2)nc2ncccn12 | · | · | · | · | · | 4 | · | ·
CNC(=S)Nc1cc(S(=O)(=O)Nc2cc(Cl)ccc2Cl)ccc1N1CCCC1 | -12 | i | -25 | -1 | i | -2 | 14* | i
Brc1c(-c2ccc3c(c2)OCO3)nc2ncccn12 | -2 | i | -30 | -4 | 6.3* | -16 | 45* | -46*
Cc1ccc(N(CC(=O)N/N=C/c2cc(C)n(-c3ccccc3)c2C)S(C)(=O)=O)c(C)c1 | 1 | i | -15 | -2 | i | 2 | 24* | i
O=C1Nc2ccc(S(=O)(=O)N3CCCC3)c3cccc1c23 | -4 | i | -26 | -3 | i | -30 | · | ·
COc1ccc(-c2cn(-c3ccc(Cl)cc3)c3[n+]2CCCCC3)cc1 | -3 | i | -15 | -4 | 7* | 8 | 51* | -21*
Cc1ccc(F)cc1NC(=O)N1CCN(c2ccnc3cc(Cl)ccc23)CC1 | -9 | i | -4 | 1 | i | 12 | · | ·
COc1cccc(C(=O)Nc2cc([N+](=O)[O-])ccc2N2CCN(C)CC2)c1 | -7 | i | 0 | 2 | 9.7* | -5 | 49* | -82*
Cc1cc(N2CCN(C)CC2)n2cc(-c3ccc(F)cc3)nc2n1 | -4 | i | -8 | 1 | 6.9* | 8 | 39* | -64*
CCC[C@H]1[C@@H](OC(=O)NCc2ccc(Cl)c(Cl)c2)CC[C@@]23CCCN2C(=O)CCC[C@@H]13 | · | · | · | · | · | 26 | · | ·
NC1=NC[C@H](Cc2ccccc2)N1CC1CCCCC1 | 1 | i | -8 | 0 | i | 6 | 32* | i
CCCCCn1nnnc1C1(C)CN(S(C)(=O)=O)CC(=O)N1Cc1ccco1 (stereo not given) | · | · | · | · | · | -4 | · | ·
Cc1cc(F)ccc1C(O)c1ncc(-c2ccc(Cl)cc2)[nH]1 (stereo not given) | -2 | · | 7 | · | · | 11 | · | ·
COCCNc1cc(C)nc2c3c(C)cc(C)nc3nn12 | -3 | i | -8 | -4 | i | -2 | 55* | -65*
COc1ccc(CNc2nc3ccccc3n2CCN2CCCCC2)cc1 | -7 | i | -15 | 5 | i | 14 | 26* | -21*
Cc1cccc(OCC(=O)Nc2ccccc2N2CCCCC2)c1 | -6 | i | 4 | -1 | i | 1 | · | ·
CC1(C(=O)c2ccccc2)C2c3c(ccc4ccccc34)OC(=O)C21C(=O)N1CCOCC1 (stereo not given) | 0 | i | -13 | 1 | 7.3* | 2 | 16* | i
Cc1cc(C)n2c(Nc3ccc4c(c3)OCCO4)c(-c3ccc(C)o3)nc2n1 | 3 | i | -94 | 3 | 9.7* | -63 | 83* | -50*
COc1ccc(CCNC(=O)Cn2nc(-c3ccccc3)ccc2=O)cc1 | · | · | · | · | · | -15 | · | ·
Cc1noc(C)c1C(C)C1=CCCCC1 (stereo not given) | · | · | · | · | · | -8 | · | ·
O=C1CCC[C@H]2Cc3nc4cc5c(cc4cc3C[C@]23CCCN13)OCO5 | · | · | · | · | · | 7 | · | ·
COc1cc(C2CC(=O)Oc3cc(O)ccc32)cc(OC)c1OC (stereo not given) | -4 | · | -7 | · | · | 11 | · | ·
COC(=O)[C@H]1C[C@@]2(n3ccc4ccccc43)c3ccccc3N(S(=O)(=O)c3ccccc3)[C@H]2N1C(=O)CNC1CCCCC1 | · | · | · | · | · | 0 | · | ·
COc1ccc(-n2c(C(C)n3nc(C)c([N+](=O)[O-])c3C)n[nH]c2=S)cc1 (stereo not given) | -1 | i | -4 | 2 | i | -2 | · | ·
CC(=O)Nc1ccc(S(=O)(=O)Oc2cccc(N3C(=O)C4CC=CCC4C3=O)c2)cc1 (stereo not given) | -3 | i | 12 | 4 | i | 12 | · | ·
SMILES | GalR3 antag | CHT block | NR2E3 ag-1 | NR2E3 ag-2 | CHT PAM | NR2F2 inh | CHT activ conf | HEK293 MP dye
COc1cccc(C(=O)NCC(c2ccco2)N2CCc3ccccc3C2)c1 (stereo not given) | -5 | i | 13 | -2 | i | -5 | · | ·
CC(=O)Nc1ccc(S(=O)(=O)N2CC3(C)CC2CC(C)(C)C3)cc1 (stereo not given) | -2 | i | -21 | 3 | i | -27 | · | ·
C[C@@H]1COc2cc(Br)ccc2S(=O)(=O)N1Cc1cn(CCC2OCCCO2)nn1 | · | · | · | · | · | -4 | · | ·
COc1ccc(Cl)cc1C(Nc1cccnc1)c1ccc2cccnc2c1O (stereo not given) | -3 | i | -29 | 1 | i | -21 | 19* | i
CCOC(=O)N1CCN(c2cc(N3CCOCC3)c(F)cc2[N+](=O)[O-])CC1 | 9 | i | -10 | -4 | i | -5 | · | ·
COCCSc1nc(N)c2c3c(sc2n1)CN(C)CC3 | 0 | i | -20 | -1 | 6.4* | -8 | 41* | -51*
CCC(CC)NC(=O)O[C@H]1CC[C@@]23CCCN2C(=O)CCC[C@H]3C1 | · | · | · | · | · | 5 | · | ·
CC(C)C[C@@H]1COc2cc(Br)ccc2S(=O)(=O)N1Cc1cn(CCC2OCCO2)nn1 | · | · | · | · | · | -19 | · | ·
O=C(c1nc2ccccn2c1CN1CCCC(O)C1)N1CCN(C2CCCCC2)CC1 (stereo not given) | -1 | i | -5 | 4 | i | 10 | 75* | -57*
CC1(C)CC(=O)N(CC(=O)N2CCN(Cc3ccccc3)CC2)c2ccccc2S1(=O)=O | · | · | · | · | · | 0 | · | ·
COc1ccc(N2CCN(c3oc(COc4ccc(Cl)cc4)nc3C#N)CC2)cc1 | -5 | i | -12 | 4 | 8* | -5 | 36* | i
CCN(CC)CCSc1nc(O)c(-c2ccccc2)c(=O)n1-c1ccccc1 | -3 | i | -16 | -4 | i | 16 | · | ·
Cc1ccc(-c2noc(Cn3nc(C(=O)O)c4ccccc4c3=O)n2)cc1 | -8 | i | -44 | -2 | i | 8 | · | ·
Cc1sc2cc(-c3cccc([N+](=O)[O-])c3)c(-c3cccc([N+](=O)[O-])c3)c[n+]2c1C | -7 | i | -2 | -3 | 8.4* | 8 | 56* | -88*
Cn1c(=O)c2c(nc(SCCN3CCCCC3)n2C)n(C)c1=O | -4 | i | -17 | 0 | i | 1 | 56* | -72*
COc1ccc(OC)c(S(=O)(=O)N2CCCC(C(=O)Nc3c(C)n(C)n(-c4ccccc4)c3=O)C2)c1 (stereo not given) | · | · | · | · | · | -3 | · | ·
CCc1nccn1Cc1cc(C=O)ccc1OC | -6 | i | 1 | 0 | i | -1 | 61* | -44*
O=C1CC(/C=C/c2ccccc2)(C(=O)NC2CCCC2)N1c1ccc(S(=O)(=O)N2CCCC2)cc1 (stereo not given) | -2 | i | 18 | 0 | i | 5 | · | ·
O=C(Nc1ccc(C(O)(C(F)(F)F)C(F)(F)F)cc1)c1ccc(F)cc1F | · | · | · | · | · | -39 | · | ·

From PubChem BioAssay
